# What was measured:
# Mus musculus [1] = assay: In vivo antinociceptive activity was determined using mouse acetylcholine induced abdominal constriction test following subcutaneous administration; range (0.024-0.066); type: functional; details: Abdomen, sc
# Summary of the method: (§1)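 Mice given compound by subcutaneous injection, then challenged with acetylcholine to induce abdominal constrictions. Antinociceptive ED50 determined in mg/kg sc, with a bracketed range reported alongside.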
# Mus musculus [2] = assay: In vivo antinociceptive activity was determined using mouse acetylcholine induced abdominal constriction test following subcutaneous administration; range (0.012-0.032); type: functional; details: Abdomen, sc; summary of the method: as §1
# Mus musculus [3] = assay: In vivo antinociceptive activity was determined using mouse acetylcholine induced abdominal constriction test following subcutaneous administration; range (0.0003-0.002); type: functional; details: Abdomen, sc; summary of the method: as §1
# [4] = In vitro agonist activity at kappa opioid receptor in rabbit vas deferens.
# Mus musculus [5] = assay: In vivo antinociceptive activity was determined using mouse acetylcholine induced abdominal constriction test following subcutaneous administration; range (0.000033-0.000241); type: functional; details: Abdomen, sc; summary of the method: as §1
# Mus musculus [6] = assay: In vivo antinociceptive activity was determined using mouse acetylcholine induced abdominal constriction test following subcutaneous administration; range (0.01-0.02); type: functional; details: Abdomen, sc; summary of the method: as §1
# Mus musculus [7] = assay: In vivo antinociceptive activity was determined using mouse acetylcholine induced abdominal constriction test following subcutaneous administration; range (0.20-1.09); type: functional; details: Abdomen, sc; summary of the method: as §1
# Mus musculus [8] = assay: In vivo antinociceptive activity was determined using mouse acetylcholine induced abdominal constriction test following subcutaneous administration; range (0.007-0.018); type: functional; details: Abdomen, sc; summary of the method: as §1
# Mus musculus [9] = assay: In vivo antinociceptive activity was determined using mouse acetylcholine induced abdominal constriction test following subcutaneous administration; range (0.04-0.15); type: functional; details: Abdomen, sc; summary of the method: as §1
# Rattus norvegicus [10] = species: Rattus norvegicus; assay: Agonistic/Antagonistic activity in rat vas deferens (RVD) at 10e-5 M; not active; type: functional
# Mus musculus [11] = assay: In vivo antinociceptive activity was determined using mouse acetylcholine induced abdominal constriction test following subcutaneous administration; range (0.12-0.48); type: functional; details: Abdomen, sc; summary of the method: as §1
# Mus musculus [12] = assay: In vivo antinociceptive activity was determined using mouse acetylcholine induced abdominal constriction test following subcutaneous administration; type: functional; details: Abdomen, sc; summary of the method: as §1
# Mus musculus [13] = assay: In vivo antinociceptive activity was determined using mouse acetylcholine induced abdominal constriction test following subcutaneous administration; range (0.059-0.173); type: functional; details: Abdomen, sc; summary of the method: as §1
# Mus musculus [14] = assay: In vivo antinociceptive activity was determined using mouse acetylcholine induced abdominal constriction test following subcutaneous administration; range (0.03-0.08); type: functional; details: Abdomen, sc; summary of the method: as §1
# Mus musculus [15] = assay: In vivo antinociceptive activity was determined using mouse acetylcholine induced abdominal constriction test following subcutaneous administration; range (0.002-0.007); type: functional; details: Abdomen, sc; summary of the method: as §1
# Mus musculus [16] = assay: In vivo antinociceptive activity was determined using mouse acetylcholine induced abdominal constriction test following oral administration; range (0.005-0.035); type: functional; details: Abdomen
# Mus musculus [17] = assay: In vivo antinociceptive activity was determined using mouse acetylcholine induced abdominal constriction test following subcutaneous administration; range (0.00012-0.00045); type: functional; details: Abdomen, sc; summary of the method: as §1
# Mus musculus [18] = assay: In vivo antinociceptive activity was determined using mouse acetylcholine induced abdominal constriction test following subcutaneous administration; range (0.00027-0.00086); type: functional; details: Abdomen, sc; summary of the method: as §1
# Rattus norvegicus [19] = assay: In vivo antinociceptive activity was determined using rat paw pressure test following subcutaneous administration; range (0.00058-0.0014); type: functional; details: sc
# Mu-type opioid receptor = Mu-type opioid receptor (Rattus norvegicus, UniProt P33535); assay: In vitro inhibitory activity against mu specific tissue of rat vas deferens; type: functional, tissue-based
# Chain of Mu-type opioid receptor (P33535 whole entry): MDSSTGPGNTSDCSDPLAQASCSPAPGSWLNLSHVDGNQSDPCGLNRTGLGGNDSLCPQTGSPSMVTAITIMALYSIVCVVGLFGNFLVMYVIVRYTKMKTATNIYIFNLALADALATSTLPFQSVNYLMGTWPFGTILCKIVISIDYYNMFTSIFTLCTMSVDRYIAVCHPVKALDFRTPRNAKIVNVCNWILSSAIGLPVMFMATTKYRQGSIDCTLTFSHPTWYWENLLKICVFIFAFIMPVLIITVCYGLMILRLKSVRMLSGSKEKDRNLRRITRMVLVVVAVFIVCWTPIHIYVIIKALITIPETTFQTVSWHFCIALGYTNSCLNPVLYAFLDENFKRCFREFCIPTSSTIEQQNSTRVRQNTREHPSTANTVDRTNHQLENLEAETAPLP
# [20] = target: Kappa-type opioid receptor (Homo sapiens) (UniProt P41145); details: Oryctolagus cuniculus; Vas deferens
# Chain of Kappa-type opioid receptor (Homo sapiens) (P41145 whole entry): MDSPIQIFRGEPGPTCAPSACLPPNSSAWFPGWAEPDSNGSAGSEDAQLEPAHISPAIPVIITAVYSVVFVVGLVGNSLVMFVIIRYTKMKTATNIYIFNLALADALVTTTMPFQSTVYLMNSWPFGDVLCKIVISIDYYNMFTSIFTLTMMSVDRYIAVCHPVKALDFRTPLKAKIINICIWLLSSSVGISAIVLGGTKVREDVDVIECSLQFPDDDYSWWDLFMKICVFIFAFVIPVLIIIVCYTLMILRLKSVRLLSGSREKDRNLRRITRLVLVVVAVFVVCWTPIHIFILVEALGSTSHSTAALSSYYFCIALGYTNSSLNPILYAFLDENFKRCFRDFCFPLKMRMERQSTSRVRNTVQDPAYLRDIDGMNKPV
# Mus musculus [21] = assay: In vivo antinociceptive activity was determined using mouse acetylcholine induced abdominal constriction test following subcutaneous administration; range (0.015-0.037); type: functional; details: Abdomen, sc; summary of the method: as §1
smiles,measurement,setting,value
COC(=O)N1CCN(C(=O)Cc2ccc(Cl)c(Cl)c2)C(CN2CCC(O)C2)C1 (stereo not drawn),ED50,Mus musculus [1],44 µg/kg
C=CC(=O)N1CCN(C(=O)Cc2ccc(Cl)c(Cl)c2)C(CN2CCCC2)C1 (stereo not drawn),ED50,Mus musculus [2],20 µg/kg
O=C(Cc1ccc(Cl)c(Cl)c1)N1CCC2(CC1CN1CCCC1)OCCO2 (stereo not drawn),ED50,Mus musculus [3],1 µg/kg
same,IC50,[4],0.1 nM
COC(=O)N1CCN(C(=O)Cc2ccc(Cl)c(Cl)c2)C(CN2CC=CCC2)C1 (stereo not drawn),ED50,Mus musculus [5],0.096 µg/kg
COC(=O)N1CCN(C(=O)Cc2ccc(Cl)c(Cl)c2)C(CN(C)C)C1 (stereo not drawn),ED50,Mus musculus [6],16 µg/kg
CCCC(=O)N1CCN(C(=O)Cc2ccc(Cl)c(Cl)c2)C(CN2CCCC2)C1 (stereo not drawn),ED50,Mus musculus [7],410 µg/kg
CCOC(=O)N1CCN(C(=O)Cc2ccc(Cl)c(Cl)c2)C(CN2CCCC2)C1 (stereo not drawn),ED50,Mus musculus [8],10 µg/kg
CC(=O)N1CCN(C(=O)Cc2ccc(Cl)c(Cl)c2)C(CN2CCCC2)C1 (stereo not drawn),ED50,Mus musculus [9],80 µg/kg
same,IC50,Rattus norvegicus [10],Not Active
O=CN1CCN(C(=O)Cc2ccc(Cl)c(Cl)c2)C(CN2CCCC2)C1 (stereo not drawn),ED50,Mus musculus [11],230 µg/kg
CCCOC(=O)N1CCN(C(=O)Cc2ccc(Cl)c(Cl)c2)C(CN2CCCC2)C1 (stereo not drawn),ED50,Mus musculus [12],680 µg/kg
CN1CC[C@]23c4c5ccc(O)c4O[C@H]2[C@@H](O)C=C[C@H]3[C@H]1C5 [MORPHINE],ED50,Mus musculus [12],470 µg/kg
COC(=O)/C=C1\CCN(CC2CN(C(=O)OC)CCN2C(=O)Cc2ccc(Cl)c(Cl)c2)C1 (stereo not drawn),ED50,Mus musculus [13],100 µg/kg
CCC(=O)N1CCN(C(=O)Cc2ccc(Cl)c(Cl)c2)C(CN2CCCC2)C1 (stereo not drawn),ED50,Mus musculus [14],50 µg/kg
COC(=O)/C=C1/CCN(CC2CN(C(=O)OC)CCN2C(=O)Cc2ccc(Cl)c(Cl)c2)C1 (stereo not drawn),ED50,Mus musculus [15],4 µg/kg
COC(=O)N1CCN(C(=O)Cc2ccc(Cl)c(Cl)c2)C(CN2CCCC2)C1 (stereo not drawn),ED50,Mus musculus [16],12 µg/kg
same,ED50,Mus musculus [17],0.25 µg/kg
same,ED50,Mus musculus [18],0.52 µg/kg
same,ED50,Rattus norvegicus [19],0.93 µg/kg
same,IC50,Mu-type opioid receptor,> 10000 nM
same,pKB,[20],7.7
COC(=O)N1CCN(C(=O)Cc2ccc(Cl)c(Cl)c2)C(CN2CCC(=O)C2)C1 (stereo not drawn),ED50,Mus musculus [21],23 µg/kg
